Assay results reported in the RNAGym collection of RNA variant scans (doi:10.1126/science.aae0568).
Variants at the floor of the assay were thinned out.

B1: tRNA (parent)
chain: GUUCCGUUGGCGUAAUGGUAACGCGUCUCCCUCCUAAGGAGAAGACUGCGGGUUCGAGUCCCGUACGGAACG

Variants of: B1
Test: yeast fitness relative to wild type (ratio to wild type); higher = fitter; tRNA-Arg(CCU), competitive growth, 37 C, YPD
In short: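 Variants of the tRNA-Arg(CCU) gene, chemically synthesised with a 3% per-site mutation rate at 69 sites, were placed at the native genomic locus in Saccharomyces cerevisiae. The pooled strains were competed in YPD at 37°C for 24 hours in six parallel replicates. Gene amplicons from the start population and from each end population were read by 100-nucleotide paired-end sequencing. Darwinian fitness relative to wild type came from changes in genotype frequencies; genotypes needed ≥ 100 starting reads, and estimates < 0.5 were set to 0.5.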

Variant	yeast fitness
C5A U59A A69G	≤ 0.5
C5A G39A U47A G68C	≤ 0.5
C5A A36G C66U	0.655
C4U G6A	0.901
C4U U26A A45C	0.53
C5A U19G A43U	0.656
C5A A43U U47C	0.543
C4U U13A A14U C29U A37G	0.581
C4U G12C A20G U47A C49U A57U C61A G68A	≤ 0.5
C5A C24G C29G A40C A43U U47A C60A	≤ 0.5
C5A U26A G56A A65G	0.565
C5A U19A A65C	0.538
C4U C49A	0.787
C4U C49U	0.989
C5A U26A A40G G58C G67U	0.56
C4U C60G G63A	0.706
C4U G23C G51A A69G	0.586
C5A C22U G39A A45C	≤ 0.5
C5A C11A C30U C31A G58A G67C	0.548
C4U U16C A36U C49U G58C C66U	≤ 0.5
C5A C27G U47C A70U	0.578
C5G A14U A20U G41A A57G	≤ 0.5
C5A C33G	0.698
C5A C11G C30U A36C A42G C61G	≤ 0.5

Variant	yeast fitness
C5A U16C A21C C33U A40G U54G C62G	0.577
C4U C34G A37C	0.539
C5A G17A G25A G48C	≤ 0.5
C5A C27U C31G A43C C49G G52C U59A	≤ 0.5
C4U G18C A57C	0.639
C5A C11G G41C C49U	≤ 0.5
C5A C29G C61A	≤ 0.5
C5A C46A	0.97
C4U C66A	0.746
C4U G56A	0.934
C5A C11U G44C C49U	0.53
C5A A42G G51C	≤ 0.5
C5A C22G C31G	≤ 0.5
C4U C34G U35A A42U	≤ 0.5
C5A C30U A40U	0.621
C4U G10A U28A	≤ 0.5
C5A A14G C31U C34U C60G G63A	≤ 0.5
C5A G50A G68C	≤ 0.5
C5A C29U A45C	0.546
C5G A14G G17A U32C G56C A69U	≤ 0.5
C4U U7A G39C	≤ 0.5
C4U G52A G63C	0.595
C4U G39U	0.834
C5A A20C U64A G67A	≤ 0.5

Variant	yeast fitness
C5A A14U G50A A57U A70G	≤ 0.5
C4U G58C A69U	0.785
C4U G6A A40G A43G C49U	≤ 0.5
C4U G12A A20G C22U U35A A45C	≤ 0.5
C5G A14U C27U A42U A43U U47C	≤ 0.5
C4U C46G G63C C66A	≤ 0.5
C5A A37U C66U	≤ 0.5
C5A U28G A42U	≤ 0.5
C4U U8A G48A C55U	≤ 0.5
C5A G23C C62U A69U	≤ 0.5
C5A U8C A20G C34G A43U C66U	≤ 0.5
C5A U8G C27U A45G U53C	≤ 0.5
C4U G6A C34A A70C	≤ 0.5
C4U U8C G17C C49A	≤ 0.5
C5A C30U G68U	0.567
C4U G9C A69C	0.594
C4U G25A C34G G52U	≤ 0.5
C5A G6C G10A A42C	≤ 0.5
C5A A36C A69C	0.539
C4U C33A G48C	≤ 0.5
C5A C11G G51A	0.538
C5A G25A U28C C31U A40C A42G	≤ 0.5
C5A G52A G58C	≤ 0.5
C4U G12A	1.11

Variant	yeast fitness
C5A A36C	0.608
C5A A36U	0.678
C4U U19C A36G G39A G67A	≤ 0.5
C4U G12A U19C U26A	≤ 0.5
C5A A21U	0.621
C5A A36G A42C A43U	≤ 0.5
C5A G9A G25A A69U	≤ 0.5
C4U U8A C33U A36U A65C	≤ 0.5
C4U G17A A57U	≤ 0.5
C4U C34G A69C	0.664
C5A A40G C66U	0.549
C4U C34G G41C G56C G58A G63C A65U	≤ 0.5
C5A G18A G25A C31U U47C C61U	≤ 0.5
C4U C31U A37C	0.532
C4U U16G C66G	≤ 0.5
C5A A40G C62U	≤ 0.5
C5A U16G A21C C24U C30A U59G	≤ 0.5
C5A C11G A21U C62U	≤ 0.5
C5A C11G A40G G67C A69U	≤ 0.5
C4U G10A A15C A57C C66G	≤ 0.5
C4U U64C	0.962
C5A A20G G41C A65U	≤ 0.5
C5A C60U A70G	≤ 0.5
C4U U26G	0.912

Variant	yeast fitness
C4U G17C C49A	0.55
C5G A14C U16A C30U G38C G41C C46G	≤ 0.5
C4U G12A U16A G51A U54A	≤ 0.5
C4U G12A C62U	0.73
C5A U7C C29U C66U	≤ 0.5
C5A C33G C34U	≤ 0.5
C4U U8C A36G A40C G44C	≤ 0.5
C4U U16A A40C C55U C61A C66A	0.528
C5A A69U A70C	0.768
C5A C62U	0.954
C5A G12A G18A A65U	≤ 0.5
C5A U7C C30A C31U	≤ 0.5
C4U G6A C34U	≤ 0.5
C5A G25C C66G	≤ 0.5
C5A A15C G39C	≤ 0.5
C5A C11G G51A C61U	≤ 0.5
C5A A36U G39A A45G G63U	≤ 0.5
C5A C33U G67A	0.593
C5A A57U G68U A70G	0.541
C4U U7A A37C	≤ 0.5
C5A U13A U35A U59C	0.661
C5A G39A U47A C55U G67A A69G	≤ 0.5
C4U U28A A57C C61A	≤ 0.5
C4U C31U	0.966

Variant	yeast fitness
C4U G25A A57U U59A	≤ 0.5
C4U G67U	0.782
C5A A20C C29U C34A C46A G50A A57U C66U	≤ 0.5
C5A G6A U7A A43U G44A C46A	0.691
C4U G17A U19G A21G A43G	0.554
C5A C11G A21U	0.505
C5A C22U C49A C62U	≤ 0.5
C5A A14U A21G G52A	0.533
C4U G23C C30G	≤ 0.5
C4U G12A G67A	0.674
C4U C46G	0.981
C5A G48A	0.871
C4U G9A C49U G50A	0.644
C5A U8C U13C A40G C62U	≤ 0.5
C4U U26C G44A G52A C66U	≤ 0.5
C5A G12C	0.746
C4U G23C A36C	0.597
C5A G17A A36G	≤ 0.5
C4U G10A A14U C46U	≤ 0.5
C4U U54C	0.921
C4U G9C	0.688
C4U G9A	0.927
C4U G23C A40U A42G G58C	≤ 0.5
C5A U59A C60U	≤ 0.5

Variant	yeast fitness
C4U U16A C61U	0.708
C5A U54A C55G A65C	≤ 0.5
C4U C34G	0.768
C4U C34U	0.737
C5A G23C A65G	0.532
C4U G12C C49G	0.533
C5A A65C	0.839
C5A G17C A42C A57C	≤ 0.5
C5G A14U G18A A21U A42G G56C	≤ 0.5
C4U G10C G48C C62A	≤ 0.5
C4U C33U G50C	≤ 0.5
C5A G17A A36G G67A A69U	≤ 0.5
C4U U32A	0.712
C5A C11A A42U U53A	0.616
C5A C11A C24U U26C C29U C31G A42G	≤ 0.5
C5A U26G	0.785
C5A C30U G52A	≤ 0.5
C5A C24U A37G A40G A42U C49U	≤ 0.5
C5A G10C G12A G23A	≤ 0.5
C5A A15C C29U C46U U53A	0.52
C5A U13C C29U G48C G52C A57C G58A	≤ 0.5
C5A A14G C29G C55U A70U	≤ 0.5
C5A A14U U53A U59G	0.597
